# ChEMBL document CHEMBL1158358, “Synthesis, antimicrobial and cytotoxic activities of some 5-arylidene-4-thioxo-thiazolidine-2-ones” (Eur J Med Chem, 2009)
# How the values were obtained:
# Format in all cases: functional
# Staphylococcus aureus [1] = test: Antimicrobial activity against Staphylococcus aureus UFPEDA 01 after 20 hrs by twofold serial dilution technique; conditions: UFPEDA 01, 20 h
# Method in brief: (§1)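 Twofold serial dilution MIC in agar plates against Gram-positive strains and multidrug-resistant clinical isolates. Inoculum applied was 10⁵ CFU/plate. Plates with culture medium plus DMSO served as negative control. MIC was read after incubation at 35 °C for 20 h.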
# Bacillus subtilis [2] = test: Antimicrobial activity against Bacillus subtilis UFPEDA 16 after 20 hrs by twofold serial dilution technique; conditions: UFPEDA 16, 20 h
# Method in brief: (§2)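 MIC was determined by twofold serial dilution. Bacteria were tested in plates at 10⁵ CFU/plate and read after 20 h. C. albicans was tested in tubes at 10³ CFU/tube and read after 48 h. All incubations were at 35 °C. Medium plus DMSO served as the negative control.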
# Micrococcus luteus [3] = test: Antimicrobial activity against Micrococcus luteus UFPEDA 06 after 20 hrs by twofold serial dilution technique; conditions: UFPEDA 06, 20 h; method in brief: as §2
# Enterococcus faecalis [4] = test: Antimicrobial activity against Enterococcus faecalis UFPEDA 138 after 20 hrs by twofold serial dilution technique; conditions: UFPEDA 138, 20 h; method in brief: as §2
# [5] = test system: Mycolicibacterium smegmatis; test: Antimicrobial activity against Mycobacterium smegmatis UFPEDA 71 after 20 hrs by twofold serial dilution technique; conditions: UFPEDA 71, 20 h; method in brief: as §2
# Candida albicans [6] = test: Antimicrobial activity against Candida albicans UFPEDA 1007 after 48 hrs by twofold serial dilution technique; conditions: UFPEDA 1007, 48 h; method in brief: as §2
# Staphylococcus aureus [7] = test: Antimicrobial activity against multidrug-resistant Staphylococcus aureus H.C. 20981 isolate after 20 hrs by twofold serial dilution technique; conditions: H.C. 20981, 20 h; method in brief: as §1
# Staphylococcus aureus [8] = test: Antimicrobial activity against multidrug-resistant Staphylococcus aureus H.C. 21141 isolate after 20 hrs by twofold serial dilution technique; conditions: H.C. 21141, 20 h; method in brief: as §1
# Staphylococcus aureus [9] = test: Antimicrobial activity against multidrug-resistant Staphylococcus aureus H.C. 21036 isolate after 20 hrs by twofold serial dilution technique; conditions: H.C. 21036, 20 h; method in brief: as §1
# Staphylococcus aureus [10] = test: Antimicrobial activity against multidrug-resistant Staphylococcus aureus H.C. 20489 isolate after 20 hrs by twofold serial dilution technique; conditions: H.C. 20489, 20 h; method in brief: as §1
# Staphylococcus aureus [11] = test: Antimicrobial activity against multidrug-resistant Staphylococcus aureus H.C. 20794 isolate after 20 hrs by twofold serial dilution technique; conditions: H.C. 20794, 20 h; method in brief: as §1
# Staphylococcus aureus [12] = test: Antimicrobial activity against multidrug-resistant Staphylococcus aureus H.C. 20905 isolate after 20 hrs by twofold serial dilution technique; conditions: H.C. 20905, 20 h; method in brief: as §1
# Enterococcus faecalis [13] = test: Antimicrobial activity against multidrug-resistant Enterococcus faecalis H.C. 21752 isolate after 20 hrs by twofold serial dilution technique; conditions: H.C. 21752, 20 h; method in brief: as §1
# Enterococcus faecalis [14] = test: Antimicrobial activity against multidrug-resistant Enterococcus faecalis H.C. 21944 isolate after 20 hrs by twofold serial dilution technique; conditions: H.C. 21944, 20 h; method in brief: as §1
# Enterococcus faecalis [15] = test: Antimicrobial activity against multidrug-resistant Enterococcus faecalis H.C. 24708 isolate after 20 hrs by twofold serial dilution technique; conditions: H.C. 24708, 20 h; method in brief: as §1
# Enterococcus faecalis [16] = test: Antimicrobial activity against multidrug-resistant Enterococcus faecalis H.C. 24962 isolate after 20 hrs by twofold serial dilution technique; conditions: H.C. 24962, 20 h; method in brief: as §1
# Staphylococcus [17] = test: Antimicrobial activity against coagulase-negative Staphylococcus H.A.M. 278 isolate after 20 hrs by twofold serial dilution technique; conditions: H.A.M. 278, 20 h; method in brief: as §2
# Staphylococcus [18] = test: Antimicrobial activity against coagulase-negative Staphylococcus H.A.M. 338 isolate after 20 hrs by twofold serial dilution technique; conditions: H.A.M. 338, 20 h; method in brief: as §2
# NCI-H292 [19] = test: Cytotoxicity against human NCI-H292 cells at 10 ug/mL after 72 hrs by MTT assay; conditions: NCI-H292, 72 h, read-out: GI
# Method in brief: (§3)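 MTT antiproliferative assay. Cells were diluted to 10⁵ cells/mL in 96-well plates and preincubated for 24 h at 37 °C in humid 5% CO₂. Compounds or vincristine (reference) were then added. Formazan was dissolved and OD read at 540 nm, compared with medium-only control cells. Run in triplicate.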
# NCI-H292 [20] = test: Cytotoxicity against human NCI-H292 cells at 5 ug/mL after 72 hrs by MTT assay; conditions: NCI-H292, 72 h, read-out: GI; method in brief: as §3
# NCI-H292 [21] = test: Cytotoxicity against human NCI-H292 cells at 2.5 ug/mL after 72 hrs by MTT assay; conditions: NCI-H292, 72 h, read-out: GI; method in brief: as §3
# NCI-H292 [22] = test: Cytotoxicity against human NCI-H292 cells at 1.25 ug/mL after 72 hrs by MTT assay; conditions: NCI-H292, 72 h, read-out: GI; method in brief: as §3
# HEp-2 [23] = test: Cytotoxicity against human Hep2 cells at 10 ug/mL after 72 hrs by MTT assay; conditions: HEp-2, 72 h, read-out: GI; method in brief: as §3
# HEp-2 [24] = test: Cytotoxicity against human Hep2 cells at 5 ug/mL after 72 hrs by MTT assay; conditions: HEp-2, 72 h, read-out: GI; method in brief: as §3
# HEp-2 [25] = test: Cytotoxicity against human Hep2 cells at 2.5 ug/mL after 72 hrs by MTT assay; conditions: HEp-2, 72 h, read-out: GI; method in brief: as §3
# HEp-2 [26] = test: Cytotoxicity against human Hep2 cells at 1.25 ug/mL after 72 hrs by MTT assay; conditions: HEp-2, 72 h, read-out: GI; method in brief: as §3
# Serratia marcescens = test: Antimicrobial activity against Serratia marcescens UFPEDA 398 at 300 ug/disk after 24 hrs by disk diffusion method; conditions: UFPEDA 398, 24 h, read-out: IZ
# Method in brief: (§4)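 Preliminary screen by disk diffusion. Paper disks (6 mm) holding 300 µg of compound were placed on agar plates inoculated with a standardized microbial suspension. DMSO-only disks served as negative controls. A mean inhibition zone below 7 mm was scored as no sensitivity. Values are means, n = 3.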
# Escherichia coli = test: Antimicrobial activity against Escherichia coli UFPEDA 224 at 300 ug/disk after 24 hrs by disk diffusion method; conditions: UFPEDA 224, 24 h, read-out: IZ; method in brief: as §4
# Staphylococcus aureus [27] = test: Antimicrobial activity against Staphylococcus aureus UFPEDA 01 at 300 ug/disk after 24 hrs by disk diffusion method; conditions: UFPEDA 01, 24 h, read-out: IZ; method in brief: as §4
# Bacillus subtilis [28] = test: Antimicrobial activity against Bacillus subtilis UFPEDA 16 at 300 ug/disk after 24 hrs by disk diffusion method; conditions: UFPEDA 16, 24 h, read-out: IZ; method in brief: as §4
# Micrococcus luteus [29] = test: Antimicrobial activity against Micrococcus luteus UFPEDA 06 at 300 ug/disk after 24 hrs by disk diffusion method; conditions: UFPEDA 06, 24 h, read-out: IZ; method in brief: as §4
# Enterococcus faecalis [30] = test: Antimicrobial activity against Enterococcus faecalis UFPEDA 138 at 300 ug/disk after 24 hrs by disk diffusion method; conditions: UFPEDA 138, 24 h, read-out: IZ; method in brief: as §4
# Pseudomonas aeruginosa = test: Antimicrobial activity against Pseudomonas aeruginosa UFPEDA 39 at 300 ug/disk after 24 hrs by disk diffusion method; conditions: UFPEDA 39, 24 h, read-out: IZ; method in brief: as §4
# [31] = test system: Mycolicibacterium smegmatis; test: Antimicrobial activity against Mycobacterium smegmatis UFPEDA 71 at 300 ug/disk after 24 hrs by disk diffusion method; conditions: UFPEDA 71, 24 h, read-out: IZ; method in brief: as §4
# Candida albicans [32] = test: Antimicrobial activity against Candida albicans UFPEDA 1007 at 300 ug/disk after 48 hrs by disk diffusion method; conditions: UFPEDA 1007, 48 h, read-out: IZ; method in brief: as §4
Structure (SMILES),MIC (Staphylococcus aureus [1]) [µg/mL],MIC (Bacillus subtilis [2]) [µg/mL],MIC (Micrococcus luteus [3]) [µg/mL],MIC (Enterococcus faecalis [4]) [µg/mL],MIC [5] [µg/mL],MIC (Candida albicans [6]) [µg/mL],MIC (Staphylococcus aureus [7]) [µg/mL],MIC (Staphylococcus aureus [8]) [µg/mL],MIC (Staphylococcus aureus [9]) [µg/mL],MIC (Staphylococcus aureus [10]) [µg/mL],MIC (Staphylococcus aureus [11]) [µg/mL],MIC (Staphylococcus aureus [12]) [µg/mL],MIC (Enterococcus faecalis [13]) [µg/mL],MIC (Enterococcus faecalis [14]) [µg/mL],MIC (Enterococcus faecalis [15]) [µg/mL],MIC (Enterococcus faecalis [16]) [µg/mL],MIC (Staphylococcus [17]) [µg/mL],MIC (Staphylococcus [18]) [µg/mL],inhibition of growth at 10 µg/mL (NCI-H292 [19]) [%],inhibition of growth at 5 µg/mL (NCI-H292 [20]) [%],other results
O=C1NC(=S)/C(=C/c2ccccc2Cl)S1,4,16,16,16,16,32,4,8,2,2,2,2,16,32,16,32,32,8,45,34.2,inhibition of growth at 2.5 µg/mL (NCI-H292 [21]): 19.9%; inhibition of growth at 1.25 µg/mL (NCI-H292 [22]): 10.6%; inhibition of growth at 10 µg/mL (HEp-2 [23]): 21.1%; inhibition of growth at 5 µg/mL (HEp-2 [24]): 5.97%; inhibition of growth at 2.5 µg/mL (HEp-2 [25]): -11.5%; inhibition of growth at 1.25 µg/mL (HEp-2 [26]): -11.3%; zone of inhibition at 300 µg/disc (Serratia marcescens): < 7 mm; zone of inhibition at 300 µg/disc (Escherichia coli): < 7 mm; zone of inhibition at 300 µg/disc (Staphylococcus aureus [27]): 25 mm; zone of inhibition at 300 µg/disc (Bacillus subtilis [28]): 17 mm; zone of inhibition at 300 µg/disc (Micrococcus luteus [29]): 18 mm; zone of inhibition at 300 µg/disc (Enterococcus faecalis [30]): 16 mm; zone of inhibition at 300 µg/disc (Pseudomonas aeruginosa): < 7 mm; zone of inhibition at 300 µg/disc [31]: 20 mm; zone of inhibition at 300 µg/disc (Candida albicans [32]): 12 mm
O=C1NC(=S)/C(=C/c2cc(Cl)cc(Cl)c2Cl)S1,4,2,4,2,32,64,2,2,2,2,2,2,4,4,4,4,2,2,40.5,39.7,inhibition of growth at 2.5 µg/mL (NCI-H292 [21]): 33%; inhibition of growth at 1.25 µg/mL (NCI-H292 [22]): 14.2%; inhibition of growth at 10 µg/mL (HEp-2 [23]): 23.5%; inhibition of growth at 5 µg/mL (HEp-2 [24]): 22.8%; inhibition of growth at 2.5 µg/mL (HEp-2 [25]): 21.8%; inhibition of growth at 1.25 µg/mL (HEp-2 [26]): 12.6%; zone of inhibition at 300 µg/disc (Serratia marcescens): < 7 mm; zone of inhibition at 300 µg/disc (Escherichia coli): < 7 mm; zone of inhibition at 300 µg/disc (Staphylococcus aureus [27]): 16 mm; zone of inhibition at 300 µg/disc (Bacillus subtilis [28]): < 7 mm; zone of inhibition at 300 µg/disc (Micrococcus luteus [29]): 21 mm; zone of inhibition at 300 µg/disc (Enterococcus faecalis [30]): 19 mm; zone of inhibition at 300 µg/disc (Pseudomonas aeruginosa): < 7 mm; zone of inhibition at 300 µg/disc [31]: < 7 mm; zone of inhibition at 300 µg/disc (Candida albicans [32]): < 7 mm
